# Legend:
# Type in all cases: functional
# [1] = tested on: Malassezia furfur; experiment: Antifungal activity against Malassezia furfur NBRC 0656 after 48 hrs by broth microdilution method; conditions: NBRC 0656, 48 h
# Outline: (§1)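 CLSI M27-A2 (yeasts) / M38-A (moulds) broth microdilution in RPMI 1640 buffered to pH 7.0 with 0.165 M MOPS. Malassezia furfur got the same medium supplemented with glucose, bile salts, glycerol, glycerol monostearate and Tween 20. Final inoculum 0.65 × 10^3–2.5 × 10^3 CFU/ml for yeasts and 0.87 × 10^4–3.8 × 10^4 CFU/ml for filamentous fungi. Incubation at 35°C except M. racemosus and F. solani, which were held at 30°C.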
# [2] = tested on: Cryptococcus neoformans; experiment: Antifungal activity against Cryptococcus neoformans ATCC 90112 after 72 hrs by broth microdilution method; conditions: ATCC 90112, 72 h
# Outline: (§2)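 CLSI M27-A2 (yeasts) or M38-A (A. fumigatus) broth microdilution in RPMI 1640 buffered to pH 7.0 with 0.165 M MOPS. Final inocula were 0.65–2.5 × 10^3 CFU/ml for yeasts and 0.87–3.8 × 10^4 CFU/ml for filamentous fungi. Incubation was at 35°C for about 48 h (72 h for C. neoformans). MIC was the lowest concentration giving a prominent (~50%) turbidity drop versus growth control; amphotericin B required complete inhibition.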
# [3] = tested on: Meyerozyma guilliermondii; experiment: Antifungal activity against Candida guilliermondii IFO 10279 after 48 hrs by broth microdilution method; conditions: IFO 10279, 48 h; outline: as §1
# [4] = tested on: Aspergillus terreus; experiment: Antifungal activity against Aspergillus terreus NBRC 33026 after 48 hrs by broth microdilution method; conditions: NBRC 33026, 48 h; outline: as §1
# [5] = tested on: Fusarium solani; experiment: Antifungal activity against Fusarium solani IFO 31093 after 48 hrs by broth microdilution method; conditions: IFO 31093, 48 h; outline: as §1
# [6] = tested on: Candida albicans; experiment: Antifungal activity against Candida albicans ATCC MYA-2732 after 47 hrs by broth microdilution method; conditions: ATCC MYA-2732, 47 h
# Outline: (§3)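 Fluconazole-resistant or susceptible-dose-dependent C. albicans ATCC strains were tested by broth microdilution in RPMI 1640-MOPS. Inoculum was 1.1 × 10^3–1.5 × 10^3 CFU/ml, with incubation at 35°C for about 47 h. Yeast MIC was read as about 50% turbidity decrease relative to growth control, except amphotericin B, read at complete inhibition.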
# [7] = tested on: Aspergillus fumigatus; experiment: Antifungal activity against Aspergillus fumigatus IFM 46895 infected ICR mouse after 6 days; conditions: IFM 46895, 144 h
# Outline: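 Male ICR mice, 4 weeks old and SPF, were made neutropenic with intraperitoneal cyclophosphamide. The schedule was 200 mg/kg on day −3 (day −4 for Cryptococcus) plus 100 mg/kg on day +1. Infection was by tail-vein injection of 0.2 ml suspension: C. albicans 3.0 × 10^4, C. neoformans 9.1 × 10^4, A. fumigatus conidia 8.4 × 10^4 CFU/mouse. Drugs were given subcutaneously once daily for 7 days from 2 h post-infection; controls received saline. Groups had 8–10 mice.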
# [8] = tested on: Pichia kudriavzevii; experiment: Antifungal activity against Candida krusei IFO 0584 after 48 hrs by broth microdilution method; conditions: IFO 0584, 48 h; outline: as §1
# [9] = tested on: Candida albicans; experiment: Antifungal activity against Candida albicans ATCC 64124 after 47 hrs by broth microdilution method; conditions: ATCC 64124, 47 h
# Outline: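 Fluconazole-resistant or susceptible-dose-dependent ATCC C. albicans strains were tested by CLSI M27-A2 broth microdilution in RPMI 1640–0.165 M MOPS, pH 7.0, with a final inoculum of 1.1–1.5 × 10^3 CFU/ml at 35°C for about 47 h. MIC was the lowest concentration with a prominent (~50%) turbidity decrease relative to growth control; amphotericin B was read at complete inhibition.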
# [10] = tested on: Cryptococcus neoformans; experiment: Antifungal activity against Cryptococcus neoformans TIMM 0354 after 72 hrs by broth microdilution method; conditions: TIMM 0354, 72 h; outline: as §2
# [11] = tested on: Aspergillus fumigatus; experiment: Antifungal activity against Aspergillus fumigatus TIMM 0063 after 48 hrs by broth microdilution method; conditions: TIMM 0063, 48 h; outline: as §1
# [12] = tested on: Nakaseomyces glabratus; experiment: Antifungal activity against Candida glabrata clinical isolates after 48 hrs by broth microdilution method
# Outline: (§4)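 Clinical isolates from Japanese hospitals or culture collections were tested by broth microdilution in RPMI 1640-MOPS. Inoculum was 0.57 × 10^3–2.5 × 10^3 CFU/ml for yeasts and 0.4 × 10^4–3.3 × 10^4 CFU/ml for filamentous fungi. Incubation was at 35°C for about 48 h, or 72 h where footnoted. Results were summarised as MIC range, MIC50 and MIC90.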
# [13] = tested on: Trichosporon asahii; experiment: Antifungal activity against Trichosporon asahii JCM 2466 after 48 hrs by broth microdilution method; conditions: JCM 2466, 48 h; outline: as §1
# [14] = tested on: Candida albicans; experiment: Antifungal activity against Candida albicans ATCC MYA-574 after 47 hrs by broth microdilution method; conditions: ATCC MYA-574, 47 h; outline: as §3
# [15] = tested on: Candida parapsilosis; experiment: Antifungal activity against Candida parapsilosis NBRC 10219 after 48 hrs by broth microdilution method; conditions: Lodderomyces parapsilosis, NBRC 10219, 48 h; outline: as §2
# [16] = tested on: Aspergillus flavus; experiment: Antifungal activity against Aspergillus flavus NBRC 6343 after 48 hrs by broth microdilution method; conditions: NBRC 6343, 48 h; outline: as §1
# [17] = tested on: Candida tropicalis; experiment: Antifungal activity against Candida tropicalis IFO 1400 after 48 hrs by broth microdilution method; conditions: IFO 1400, 48 h; outline: as §1
# [18] = tested on: Mucor racemosus; experiment: Antifungal activity against Mucor racemosus NBRC5403 after 24 hrs by broth microdilution method; conditions: NBRC5403, 24 h
# [19] = tested on: Aspergillus fumigatus; experiment: Antifungal activity against Aspergillus fumigatus ATCC 16424 after 48 hrs by broth microdilution method; conditions: ATCC 16424, 48 h; outline: as §2
# [20] = tested on: Candida albicans; experiment: Antifungal activity against Candida albicans ATCC 24433 after 48 hrs by broth microdilution method; conditions: ATCC 24433, 48 h; outline: as §2
# [21] = tested on: Candida albicans; experiment: Antifungal activity against Candida albicans clinical isolates after 48 hrs by broth microdilution method; outline: as §4
# [22] = tested on: Candida parapsilosis; experiment: Antifungal activity against Candida parapsilosis clinical isolates after 48 hrs by broth microdilution method; conditions: Lodderomyces parapsilosis
# Outline: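 Japanese hospital Candida isolates were tested by CLSI M27-A2 broth microdilution in RPMI 1640–MOPS, pH 7.0, with inocula of 0.57–2.5 × 10^3 CFU/ml at 35°C for about 48 h. Inocula came from 24-h potato dextrose agar cultures. MIC was the lowest concentration with about 50% turbidity reduction versus growth control (complete inhibition for amphotericin B). Range, MIC50 and MIC90 were reported.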
smiles,measurement,setting,value
N=C(N)c1ccc(OCCCC2CCN(CCCOc3ccc(C(=N)N)cc3)CC2)cc1,MFC,[1],2 µg/mL
same,MIC,[1],0.0313 µg/mL
same,MFC,[2],0.0313 µg/mL
same,MIC,[2],0.0078 µg/mL
same,MFC,[3],0.0078 µg/mL
same,MIC,[3],0.002 µg/mL
same,MFC,[4],4 µg/mL
same,MIC,[4],0.125 µg/mL
same,MFC,[5],> 64 µg/mL
same,MIC,[5],0.125 µg/mL
same,MIC,[6],0.001 µg/mL
same,ED50,[7],0.391 mg/kg
same,MFC,[8],0.002 µg/mL
same,MIC,[8],0.001 µg/mL
same,MIC,[9],0.001 µg/mL
same,MFC,[10],0.0156 µg/mL
same,MIC,[10],0.0039 µg/mL
same,MFC,[11],> 64 µg/mL
same,MIC,[11],1 µg/mL
same,MIC,[12],0.0039 µg/mL
same,MIC50,[12],0.0039 µg/mL
same,MIC90,[12],0.0078 µg/mL
same,MFC,[13],> 64 µg/mL
same,MIC,[13],64 µg/mL
same,MIC,[14],0.001 µg/mL
same,MFC,[15],> 64 µg/mL
same,MIC,[15],0.001 µg/mL
same,MFC,[16],8 µg/mL
same,MIC,[16],0.5 µg/mL
same,MFC,[17],4 µg/mL
same,MIC,[17],0.0005 µg/mL
same,MFC,[18],> 64 µg/mL
same,MIC,[18],2 µg/mL
same,MFC,[19],> 64 µg/mL
same,MIC,[19],0.125 µg/mL
same,MFC,[20],> 64 µg/mL
same,MIC,[20],0.001 µg/mL
same,MIC50,[21],0.0005 µg/mL
same,MIC90,[21],0.002 µg/mL
same,MIC50,[22],0.0005 µg/mL
same,MIC90,[22],0.0005 µg/mL
OC(Cn1cncn1)(Cn1cncn1)c1ccc(F)cc1F [FLUCONAZOLE],MFC,[1],> 64 µg/mL
same,MIC,[1],4 µg/mL
same,MFC,[2],> 64 µg/mL
same,MIC,[2],1 µg/mL
same,MFC,[3],> 64 µg/mL
same,MIC,[3],4 µg/mL
same,MFC,[4],> 64 µg/mL
same,MIC,[4],> 64 µg/mL
same,MFC,[5],> 64 µg/mL
same,MIC,[5],> 64 µg/mL
same,MIC,[6],16 µg/mL
same,MFC,[8],64 µg/mL
same,MIC,[8],32 µg/mL
same,MIC,[9],> 64 µg/mL
same,MFC,[10],> 64 µg/mL
same,MIC,[10],2 µg/mL
same,MFC,[11],> 64 µg/mL
same,MIC,[11],> 64 µg/mL
same,MFC,[13],> 64 µg/mL
same,MIC,[13],1 µg/mL
same,MIC,[14],64 µg/mL
same,MFC,[15],> 64 µg/mL
same,MIC,[15],1 µg/mL
same,MFC,[16],> 64 µg/mL
same,MIC,[16],> 64 µg/mL
same,MFC,[17],> 64 µg/mL
same,MIC,[17],2 µg/mL
same,MFC,[18],> 64 µg/mL
same,MIC,[18],> 64 µg/mL
same,MFC,[19],> 64 µg/mL
same,MIC,[19],> 64 µg/mL
same,MFC,[20],> 64 µg/mL
same,MIC,[20],0.125 µg/mL
same,MIC,[21],0.125 µg/mL
same,MIC50,[21],0.125 µg/mL
same,MIC90,[21],0.25 µg/mL
same,MIC50,[22],0.5 µg/mL
same,MIC90,[22],1 µg/mL
C[C@@H](c1ncncc1F)[C@](O)(Cn1cncn1)c1ccc(F)cc1F [VORICONAZOLE],MFC,[1],> 64 µg/mL
same,MIC,[1],0.0625 µg/mL
same,MFC,[2],> 64 µg/mL
same,MIC,[2],0.0313 µg/mL
same,MFC,[3],0.5 µg/mL
same,MIC,[3],0.0625 µg/mL
same,MFC,[4],32 µg/mL
same,MIC,[4],0.5 µg/mL
same,MFC,[5],8 µg/mL
same,MIC,[5],8 µg/mL
same,MIC,[6],0.25 µg/mL
same,MFC,[8],2 µg/mL
same,MIC,[8],0.125 µg/mL
same,MIC,[9],16 µg/mL
same,MFC,[10],> 64 µg/mL
same,MIC,[10],0.0313 µg/mL
same,MFC,[11],1 µg/mL
same,MIC,[11],1 µg/mL
same,MIC50,[12],0.125 µg/mL
same,MIC90,[12],0.5 µg/mL
same,MFC,[13],> 64 µg/mL
same,MIC,[13],0.0625 µg/mL
same,MIC,[14],0.25 µg/mL
same,MFC,[15],> 64 µg/mL
same,MIC,[15],0.0313 µg/mL
same,MFC,[16],1 µg/mL
same,MIC,[16],0.5 µg/mL
same,MFC,[17],> 64 µg/mL
same,MIC,[17],0.0625 µg/mL
same,MFC,[18],> 64 µg/mL
same,MIC,[18],> 64 µg/mL
same,MFC,[19],32 µg/mL
same,MIC,[19],0.25 µg/mL
same,MFC,[20],> 64 µg/mL
same,MIC,[20],0.0078 µg/mL
same,MIC,[21],0.0039 µg/mL
same,MIC50,[21],0.0039 µg/mL
same,MIC90,[21],0.0078 µg/mL
same,MIC50,[22],0.0156 µg/mL
same,MIC90,[22],0.0313 µg/mL

# — ChEMBL document CHEMBL1255303, “In vitro and in vivo antifungal activities of T-2307, a novel arylamidine” (2008)
